Experiments:
Type in all cases: functional
OVCAR-4 = test: Growth inhibition of human OVCAR4 cells after 48 hrs by sulforhodamine B assay; settings: OVCAR-4, 48 h
In short: (§1)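 NCI 60-cell-line panel. Cells are grown in RPMI1640 with 5% fetal calf serum and 2 mM L-glutamine, seeded at a density set by growth characteristics, and preincubated 24 h. Compound is tested at a minimum of five concentrations at 10-fold dilution, with 48 h continuous exposure. Viability is read by sulforhodamine B protein assay. GI50, TGI and LC50 come from dose-response curves.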

SF-268 = test: Antiproliferative activity against human SF268 cells assessed as cell growth at 100 uM after 48 hrs by alamar blue assay; settings: SF-268, 48 h, read-out: Activity
In short: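 NCI three-cell-line primary screen. Cells are seeded and preincubated in microtiter plates. Compound is added at a single 10^-4 M concentration and cultures are incubated 48 h. The end-point is read with alamar blue. Results are given as percent growth relative to untreated control cells.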

SF-539 = test: Growth inhibition of human SF539 cells after 48 hrs by sulforhodamine B assay; settings: SF-539, 48 h; in short: as §1
CAKI-1 = test: Growth inhibition of human Caki1 cells after 48 hrs by sulforhodamine B assay; settings: CAKI-1, 48 h; in short: as §1
NCI-H522 = test: Growth inhibition of human NCI-H522 cells after 48 hrs by sulforhodamine B assay; settings: NCI-H522, 48 h; in short: as §1
IGROV-1 = test: Growth inhibition of human IGROV1 cells after 48 hrs by sulforhodamine B assay; settings: IGROV-1, 48 h; in short: as §1
SK-MEL-28 = test: Growth inhibition of human SK-MEL-28 cells after 48 hrs by sulforhodamine B assay; settings: SK-MEL-28, 48 h; in short: as §1
ACHN = test: Growth inhibition of human ACHN cells after 48 hrs by sulforhodamine B assay; settings: for CC50: read-out: LC50 (the source's name); in short: as §1
HOP-92 = test: Growth inhibition of human HOP92 cells after 48 hrs by sulforhodamine B assay; settings: HOP-92, 48 h; in short: as §1
SW-620 = test: Growth inhibition of human SW620 cells after 48 hrs by sulforhodamine B assay; settings: SW-620, 48 h
In short: (§2)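 NCI 60-cell-line panel (nine cancer types), with cells grown in RPMI1640 plus 5% fetal calf serum and 2 mM L-glutamine. Cells are seeded at a density that depends on the line and preincubated 24 h. Compounds are then applied at a minimum of five 10-fold dilutions over a 5-log range with 48 h continuous exposure. Viability is read by SRB protein assay, and GI50 is derived from dose-response curves in units of 10^-5 M.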

SNB-75 = test: Growth inhibition of human SNB75 cells after 48 hrs by sulforhodamine B assay; settings: SNB-75, 48 h; in short: as §2
786-0 = test: Growth inhibition of human 786-0 cells after 48 hrs by sulforhodamine B assay; settings: 786-0, 48 h; for CC50: read-out: LC50 (the source's name); in short: as §1
MDA-MB-435 = test: Growth inhibition of human MDA-MB-435 cells after 48 hrs by sulforhodamine B assay; settings: MDA-MB-435, 48 h; in short: as §1
NCI-H322M = test: Growth inhibition of human NCI-H322M cells after 48 hrs by sulforhodamine B assay; in short: as §1
NCI-H460 = test: Growth inhibition of human NCI-H460 cells after 48 hrs by sulforhodamine B assay; settings: NCI-H460, 48 h; in short: as §1
SK-OV-3 = test: Growth inhibition of human SKOV3 cells after 48 hrs by sulforhodamine B assay; settings: SK-OV-3, 48 h; in short: as §1
COLO 205 = test: Growth inhibition of human COLO205 cells after 48 hrs by sulforhodamine B assay; settings: COLO 205, 48 h; in short: as §1
OVCAR-3 = test: Growth inhibition of human OVCAR-3 cells after 48 hrs by sulforhodamine B assay; settings: OVCAR-3, 48 h; in short: as §1
UACC-257 = test: Growth inhibition of human UACC257 cells after 48 hrs by sulforhodamine B assay; settings: UACC-257, 48 h; in short: as §2
HCT-15 = test: Growth inhibition of human HCT15 cells after 48 hrs by sulforhodamine B assay; settings: HCT-15, 48 h; in short: as §1
[1] = Growth inhibition of human […] cells after 48 hrs by sulforhodamine B assay; settings: for CC50: read-out: LC50 (the source's name); in short: as §1
HL-60(TB) = test: Growth inhibition of human HL-60(TB) cells after 48 hrs by sulforhodamine B assay; settings: HL-60, 48 h
In short: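 NCI 60-cell-line panel. Cells were grown in RPMI1640 with 5% fetal calf serum and 2 mM L-glutamine, seeded at a density suited to each line, and preincubated 24 h. Compounds were tested at a minimum of five concentrations at 10-fold dilutions over a 5-log range, with 48 h continuous exposure. Growth was read by sulforhodamine B protein staining, and GI50 was taken from dose-response curves.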

SN12C = test: Growth inhibition of human SN12C cells after 48 hrs by sulforhodamine B assay; in short: as §1
NCI-H226 = test: Growth inhibition of human NCI-H226 cells after 48 hrs by sulforhodamine B assay; settings: NCI-H226, 48 h; in short: as §1
CCRF-CEM = test: Growth inhibition of human CCRF-CEM cells after 48 hrs by sulforhodamine B assay; in short: as §1
OVCAR-5 = test: Growth inhibition of human OVCAR5 cells after 48 hrs by sulforhodamine B assay; settings: OVCAR-5, 48 h; in short: as §1
SF-295 = test: Growth inhibition of human SF295 cells after 48 hrs by sulforhodamine B assay; settings: SF-295, 48 h; in short: as §1
RXF 393 = test: Growth inhibition of human RXF393 cells after 48 hrs by sulforhodamine B assay; settings: RXF 393, 48 h; for CC50: read-out: LC50 (the source's name); in short: as §1
T47D = test: Growth inhibition of human T47D cells after 48 hrs by sulforhodamine B assay; in short: as §2

COc1ccc(/C=N/c2nc3[nH]nc(C)n3c(=O)c2S(=O)(=O)NN2C(=O)C(CN3CCOCC3)SC2c2ccc(OC)cc2)cc1 (configuration not stated)
GI50 (OVCAR-4): 94.4 µM | LC50 (OVCAR-4): > 100 µM | TGI (OVCAR-4): > 100 µM | growth at 100 µM (SF-268): 75% | GI50 (SF-539): 75.1 µM | LC50 (SF-539): > 100 µM | TGI (SF-539): > 100 µM | GI50 (CAKI-1): 43.3 µM | LC50 (50% lethal concentration) (CAKI-1): > 100 µM | TGI (CAKI-1): > 100 µM | GI50 (NCI-H522): 32.5 µM | TGI (NCI-H522): > 100 µM | GI50 (IGROV-1): 26 µM | LC50 (IGROV-1): > 100 µM | TGI (IGROV-1): 97.4 µM | GI50 (SK-MEL-28): > 100 µM | TGI (SK-MEL-28): > 100 µM | GI50 (ACHN): 23.1 µM | TGI (ACHN): 92.6 µM | CC50 (ACHN): > 100 µM | GI50 (HOP-92): 36.3 µM | LC50 (HOP-92): > 100 µM | TGI (HOP-92): > 100 µM | GI50 (SW-620): 47.1 µM | GI50 (SNB-75): 57.3 µM | TGI (SNB-75): > 100 µM | GI50 (786-0): 67.1 µM | TGI (786-0): > 100 µM | CC50 (786-0): > 100 µM | GI50 (MDA-MB-435): 35 µM | TGI (MDA-MB-435): > 100 µM | GI50 (NCI-H322M): 39.8 µM | TGI (NCI-H322M): > 100 µM | GI50 (NCI-H460): 87.7 µM | TGI (NCI-H460): > 100 µM | GI50 (SK-OV-3): > 100 µM | TGI (SK-OV-3): > 100 µM | GI50 (COLO 205): 66.2 µM | TGI (COLO 205): > 100 µM | GI50 (OVCAR-3): 22.5 µM | LC50 (concentration killing 50% of cells) (OVCAR-3): > 100 µM | TGI (OVCAR-3): 60.5 µM | GI50 (UACC-257): 32.2 µM | LC50 (UACC-257): > 100 µM | TGI (UACC-257): > 100 µM | GI50 (HCT-15): 26.7 µM | TGI (HCT-15): > 100 µM | GI50 [1]: 16.4 µM | TGI [1]: 44.3 µM | CC50 [1]: > 100 µM | GI50 (HL-60(TB)): 9.8 µM | LC50 (HL-60(TB)): 74.3 µM | TGI (HL-60(TB)): 27.2 µM | GI50 (SN12C): 55.1 µM | LC50 (SN12C): > 100 µM | TGI (SN12C): > 100 µM | GI50 (NCI-H226): 53.6 µM | LC50 (concentration killing 50% of cells) (NCI-H226): > 100 µM | TGI (NCI-H226): > 100 µM | GI50 (CCRF-CEM): 25.8 µM | TGI (CCRF-CEM): 78.9 µM | GI50 (OVCAR-5): > 100 µM | LC50 (concentration causing 50% net cell kill) (OVCAR-5): > 100 µM | TGI (OVCAR-5): > 100 µM | GI50 (SF-295): 33.2 µM | LC50 (concentration killing 50% of cells) (SF-295): > 100 µM | TGI (SF-295): > 100 µM | GI50 (RXF 393): 15 µM | TGI (RXF 393): > 100 µM | CC50 (RXF 393): > 100 µM | GI50 (T47D): > 100 µM | TGI (T47D): > 100 µM

COc1ccc(/C=N/c2nc3[nH]nc(C)n3c(=O)c2S(=O)(=O)NN2C(=O)C(CN3CCN(C)CC3)SC2c2ccc(OC)cc2)cc1 (configuration not stated)
GI50 (OVCAR-4): 23.3 µM | LC50 (OVCAR-4): 96.5 µM | TGI (OVCAR-4): 47.4 µM | growth at 100 µM (SF-268): 18% | GI50 (SF-539): 6.5 µM | LC50 (SF-539): 61.2 µM | TGI (SF-539): 21.8 µM | GI50 (CAKI-1): 20.9 µM | LC50 (50% lethal concentration) (CAKI-1): 77.8 µM | TGI (CAKI-1): 40.3 µM | GI50 (NCI-H522): 21.9 µM | TGI (NCI-H522): 47.7 µM | GI50 (IGROV-1): 21 µM | LC50 (IGROV-1): 93.9 µM | TGI (IGROV-1): 44.4 µM | GI50 (SK-MEL-28): 30.3 µM | TGI (SK-MEL-28): 78.2 µM | GI50 (ACHN): 17.4 µM | TGI (ACHN): 34.5 µM | CC50 (ACHN): 68.4 µM | GI50 (HOP-92): 17.8 µM | LC50 (HOP-92): 74.2 µM | TGI (HOP-92): 36.4 µM | GI50 (SW-620): 30.4 µM | GI50 (SNB-75): 23.6 µM | TGI (SNB-75): 51.8 µM | GI50 (786-0): 16.2 µM | TGI (786-0): 31.2 µM | CC50 (786-0): 59.9 µM | GI50 (MDA-MB-435): 24.1 µM | TGI (MDA-MB-435): 64.6 µM | GI50 (NCI-H322M): 21.1 µM | TGI (NCI-H322M): 51.1 µM | GI50 (NCI-H460): 16.4 µM | TGI (NCI-H460): 46.7 µM | GI50 (SK-OV-3): 27.1 µM | TGI (SK-OV-3): 73.3 µM | GI50 (OVCAR-3): 21.5 µM | LC50 (concentration killing 50% of cells) (OVCAR-3): 75.3 µM | TGI (OVCAR-3): 40.2 µM | GI50 (UACC-257): 21.6 µM | LC50 (UACC-257): 92.3 µM | TGI (UACC-257): 44.7 µM | GI50 (HCT-15): 17.2 µM | TGI (HCT-15): 70.8 µM | GI50 [1]: 14.1 µM | TGI [1]: 39 µM | CC50 [1]: > 100 µM | GI50 (HL-60(TB)): 28.2 µM | LC50 (HL-60(TB)): > 100 µM | TGI (HL-60(TB)): 86.8 µM | GI50 (SN12C): 18.6 µM | LC50 (SN12C): 68.9 µM | TGI (SN12C): 35.8 µM | GI50 (NCI-H226): 12.4 µM | LC50 (concentration killing 50% of cells) (NCI-H226): 75.7 µM | TGI (NCI-H226): 30.6 µM | GI50 (CCRF-CEM): 17.2 µM | TGI (CCRF-CEM): 49.2 µM | GI50 (OVCAR-5): 24.3 µM | LC50 (concentration causing 50% net cell kill) (OVCAR-5): 90.7 µM | TGI (OVCAR-5): 47 µM | GI50 (SF-295): 16.8 µM | LC50 (concentration killing 50% of cells) (SF-295): 76.8 µM | TGI (SF-295): 35.9 µM | GI50 (RXF 393): 10.2 µM | TGI (RXF 393): 31.1 µM | CC50 (RXF 393): 95.1 µM | GI50 (T47D): 31.2 µM | TGI (T47D): 89.4 µM
